The results in this text go back to ChEMBL document CHEMBL1255408, “Roles of calcineurin and Crz1 in antifungal susceptibility and virulence of Candida glabrata” (2010).

One may read the MIC as the least concentration at which growth counts as inhibited.

In brackets after ≈: the same amount, converted by molar mass. Activity calls are given as the source filed them. The rule behind the calls is not given here. Starred links: 1 amine or outer side, 2 acyl side, 3 side chain; linkers in the order of their positions; H or OH if unused. Positions of bridges follow the written chain, without caps; N, C: chain ends. Non-standard residues stand in square brackets, D forms with d. Residues, ends and D or L forms follow the SMILES beside them. *: point of attachment. hTyr(3S-OH,4S-OH,3'-OSO3H) = N[C@H](C(=O)O)[C@H](O)[C@@H](O)c1ccc(O)c(OS(=O)(=O)O)c1; Orn(4R-OH,5R-OH) = O=C([C@H](C[C@@H](O)[C@@H](O)N[*:3])N[*:1])[*:2]; Pro(3S-OH,4S-Me) = C[C@H]1CN[C@H](C(=O)O)[C@H]1O; X1 = CCCCCOc1ccc(-c2cc(-c3ccc(C(=O)*)cc3)no2)cc1; Gln(3R-OH) = NC(=O)C[C@@H](O)[C@H](N)C(=O)O; Hyp = O=C(O)[C@@H]1C[C@@H](O)CN1

For test [1], the system named is Nakaseomyces glabratus. The test can be described thus: Fungicidal activity against calcineurin deltacnb1 mutant containing Candida glabrata TG163 complemented with CNB1 gene at 0.03 ug/ml after 24 hrs by colorimetric microdilution method. In kind it is functional, organism-based. A digest of the protocol:
(§1)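 Log-phase cells at 2.5 × 10^3 CFU/ml in minimal medium, with or without micafungin (dissolved in distilled water). OD600 read after 24 h. Percent absorbance at 0.03 μg/ml relative to drug-free culture; mean and SD of three independent experiments.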
In general terms: Dilution methods test growth across graded concentrations, often in twofold steps.

Test [2] has as its system Nakaseomyces glabratus. The test can be described thus: Fungicidal activity against Candida glabrata TG172 containing deltacrz1 mutant at 0.03 ug/ml after 24 hrs by colorimetric microdilution method. The test is classed as functional, organism-based. In short, it runs like this:
as §1

Test [3] has as its system Nakaseomyces glabratus. Put plainly: Fungistatic activity against wild type Candida glabrata TG11 at 0.03 ug/ml after 24 hrs by colorimetric microdilution method. In kind it is functional, organism-based.
The subject of test [4] is Nakaseomyces glabratus. Put plainly: Fungicidal activity against Candida glabrata TG162 containing calcineurin deltacnb1 mutant at 0.03 ug/ml after 24 hrs by colorimetric microdilution method. In kind it is functional, organism-based. In short, it runs like this: as §1
The test system of test [5] is Nakaseomyces glabratus. The test can be described thus: Fungicidal activity against deltacrz1 mutant containing Candida glabrata TG173 complemented with CRZ1 gene at 0.03 ug/ml after 24 hrs by colorimetric microdilution method. The test is classed as functional, organism-based. A digest of the protocol:
as §1

The test system of test [6] is Nakaseomyces glabratus. The test can be described thus: Antimicrobial activity against Candida glabrata TG162 containing calcineurin deltacnb1 mutant at 1 mg/ml after 48 hrs. In kind it is functional, organism-based. A digest of the protocol: (§2)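 Spot assay: serial 10-fold dilutions of log-phase cells spotted on minimal-medium plates containing micafungin, Congo red or calcofluor white. Plates incubated 48 h at 30°C; each test repeated at least three times.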

Test [7] deals with Nakaseomyces glabratus. Put plainly: Antimicrobial activity against Candida glabrata TG172 containing deltacrz1 mutant at 1 mg/ml after 48 hrs. The test is classed as functional, organism-based. In short, it runs like this: as §2
Test [8] has as its system Nakaseomyces glabratus. Put plainly: Antimicrobial activity against Candida glabrata TG172 containing deltacrz1 mutant at 0.8 mg/ml after 48 hrs. In kind it is functional, organism-based. A digest of the protocol:
as §2

The test system of test [9] is Nakaseomyces glabratus. Put plainly: Antimicrobial activity against Candida glabrata TG162 containing calcineurin deltacnb1 mutant at 0.8 mg/ml after 48 hrs. In kind it is functional, organism-based. A digest of the protocol:
as §2

The test system of test [10] is Nakaseomyces glabratus. Put plainly: Antimicrobial activity against Candida glabrata TG162 containing calcineurin deltacnb1 mutant by colorimetric microdilution method. In kind it is functional. In short, it runs like this:
(§3)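 MIC by commercially prepared colorimetric broth microdilution panel; agents tested were fluconazole, miconazole, itraconazole, voriconazole and amphotericin B.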

Test [11] has as its system Nakaseomyces glabratus. The test can be described thus: Antimicrobial activity against Candida glabrata TG172 containing deltacrz1 mutant by colorimetric microdilution method. The test is classed as functional. A digest of the protocol: as §3
Test [12] deals with Nakaseomyces glabratus. The test can be described thus: Antimicrobial activity against deltacrz1 mutant containing Candida glabrata TG173 complemented with CRZ1 gene by colorimetric microdilution method. The test is classed as functional. A digest of the protocol: as §3
The subject of test [13] is Nakaseomyces glabratus. The test can be described thus: Antimicrobial activity against calcineurin deltacnb1 mutant containing Candida glabrata TG163 complemented with CNB1 gene by colorimetric microdilution method. In kind it is functional. A digest of the protocol:
as §3

Test [14] concerns Nakaseomyces glabratus. Put plainly: Antimicrobial activity against wild type Candida glabrata TG11 by colorimetric microdilution method. In kind it is functional. In short, it runs like this:
as §3

In test [15] the test system is Nakaseomyces glabratus. Put plainly: Fungistatic activity against calcineurin deltacnb1 mutant containing Candida glabrata TG163 complemented with CNB1 gene assessed as reduction in […] cell viability by time kill study. In kind it is functional, organism-based. A digest of the protocol: (§4)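 Time-kill: log-phase cells at 5 × 10^5 CFU/ml in minimal medium with agitation, with or without fluconazole at several concentrations. Total cells counted by hemocytometer, viable cells by plating dilutions on YPD. Read-out is percent viability; mean and SD of three independent experiments.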

Test [16] has as its system Nakaseomyces glabratus. The test can be described thus: Fungistatic activity against wild type Candida glabrata TG11 assessed as reduction in […] cell viability by time kill study. The test is classed as functional, organism-based. In short, it runs like this: as §4
For test [17], the system named is Nakaseomyces glabratus. Put plainly: Fungicidal activity against Candida glabrata TG162 containing calcineurin deltacnb1 mutant assessed as reduction in […] cell viability by time kill study. The test is classed as functional, organism-based. A digest of the protocol: as §4
Test [18] has as its system Nakaseomyces glabratus. Put plainly: Antimicrobial activity against Candida glabrata TG172 containing deltacrz1 mutant assessed as reduction in […] cell viability by time kill study. In kind it is functional, organism-based. A digest of the protocol:
as §4

For test [19], the system named is Nakaseomyces glabratus. Put plainly: Antimicrobial activity against deltacrz1 mutant containing Candida glabrata TG173 complemented with CRZ1 gene assessed as reduction in […] cell viability by time kill study. The test is classed as functional, organism-based. In short, it runs like this: as §4

With `CCCCCOc1ccc(-c2cc(-c3ccc(C(=O)N[C@H]4C[C@@H](O)[C@@H](O)NC(=O)[C@@H]5[C@@H](O)[C@@H](C)CN5C(=O)[C@H]([C@H](O)CC(N)=O)NC(=O)[C@H]([C@H](O)[C@@H](O)c5ccc(O)c(OS(=O)(=O)O)c5)NC(=O)[C@@H]5C[C@@H](O)CN5C(=O)[C@H]([C@@H](C)O)NC4=O)cc3)no2)cc1` (X1-[Orn(4R-OH,5R-OH)]T[Hyp][hTyr(3S-OH,4S-OH,3'-OSO3H)][Gln(3R-OH)][Pro(3S-OH,4S-Me)]; lactam 1-C), the “growth inhibition (GI)” value in the test on Nakaseomyces glabratus [1] and in the test with Nakaseomyces glabratus [5] was “inactive” throughout. The “growth inhibition (GI)” value in the test on Nakaseomyces glabratus [2], in the test with Nakaseomyces glabratus [3] and in the test with Nakaseomyces glabratus [4] was “Active” in each case.
With `Nc1c(/N=N/c2ccc(-c3ccc(/N=N/c4cc(S(=O)(=O)O)c5ccccc5c4N)cc3)cc2)cc(S(=O)(=O)O)c2ccccc12`, the “growth inhibition (GI)” value in the test on Nakaseomyces glabratus [6] and in the test with Nakaseomyces glabratus [7] was “Active” in each case.
For `O=S(=O)(O)c1cc(Nc2nc(Nc3ccccc3)nc(N(CCO)CCO)n2)ccc1/C=C/c1ccc(Nc2nc(Nc3ccccc3)nc(N(CCO)CCO)n2)cc1S(=O)(=O)O`, the “growth inhibition (GI)” value in the test on Nakaseomyces glabratus [8] was “inactive”. For the same compound, the “growth inhibition (GI)” value in the test with Nakaseomyces glabratus [9] is “Active”.
In the case of `C[C@@H](c1ncncc1F)[C@](O)(Cn1cncn1)c1ccc(F)cc1F` [VORICONAZOLE], the MIC in the test with Nakaseomyces glabratus [10] is 0.125 µg/mL (≈ 0.358 µM); in the test with Nakaseomyces glabratus [11], 0.5 µg/mL (≈ 1.43 µM); in the test with Nakaseomyces glabratus [12], 0.25 µg/mL (≈ 0.716 µM); in the test on Nakaseomyces glabratus [13], 0.25 µg/mL (≈ 0.716 µM); in the test on Nakaseomyces glabratus [14], 0.25 µg/mL (≈ 0.716 µM).
For the compound `CCC(C)n1ncn(-c2ccc(N3CCN(c4ccc(OCC5COC(Cn6cncn6)(c6ccc(Cl)cc6Cl)O5)cc4)CC3)cc2)c1=O` (centres undefined) [ITRACONAZOLE], the minimal inhibitory concentration (MIC) in the test with Nakaseomyces glabratus [10] was 0.5 µg/mL (≈ 0.709 µM); against Nakaseomyces glabratus [11], 1 µg/mL (≈ 1.42 µM); against Nakaseomyces glabratus [12] it was 1 µg/mL (≈ 1.42 µM); with Nakaseomyces glabratus [13], 2 µg/mL (≈ 2.83 µM); in the test on Nakaseomyces glabratus [14], 2 µg/mL (≈ 2.83 µM).
In the case of `Clc1ccc(COC(Cn2ccnc2)c2ccc(Cl)cc2Cl)c(Cl)c1` (centres undefined) [MICONAZOLE], the MIC in the test with Nakaseomyces glabratus [10] worked out at 0.125 µg/mL (≈ 0.3 µM); with Nakaseomyces glabratus [11], 1 µg/mL (≈ 2.4 µM); against Nakaseomyces glabratus [12], 0.5 µg/mL (≈ 1.2 µM); in the test on Nakaseomyces glabratus [13] it was 0.5 µg/mL (≈ 1.2 µM); in the test with Nakaseomyces glabratus [14], 0.5 µg/mL (≈ 1.2 µM).
Turning to `OC(Cn1cncn1)(Cn1cncn1)c1ccc(F)cc1F` [FLUCONAZOLE], the “growth inhibition (GI)” value with Nakaseomyces glabratus [15], in the test on Nakaseomyces glabratus [16] and in the test on Nakaseomyces glabratus [17] was “Active” throughout. Further, the MIC with Nakaseomyces glabratus [10] is 4 µg/mL (≈ 13.1 µM); in the test with Nakaseomyces glabratus [11], 32 µg/mL (≈ 104 µM); against Nakaseomyces glabratus [12] it was 16 µg/mL (≈ 52.2 µM); with Nakaseomyces glabratus [13], 16 µg/mL (≈ 52.2 µM); against Nakaseomyces glabratus [14] it was 16 µg/mL (≈ 52.2 µM). For the same compound, the “growth inhibition (GI)” value with Nakaseomyces glabratus [18] and in the test on Nakaseomyces glabratus [19] was “inactive” in each case.
As for `C[C@@H]1[C@H](O)[C@@H](C)/C=C/C=C/C=C/C=C/C=C/C=C/C=C/[C@H](O[C@@H]2O[C@H](C)[C@@H](O)[C@H](N)[C@@H]2O)C[C@@H]2O[C@](O)(C[C@@H](O)C[C@@H](O)[C@H](O)CC[C@@H](O)C[C@@H](O)CC(=O)O[C@H]1C)C[C@H](O)[C@H]2C(=O)O` [AMPHOTERICIN B], the MIC in the test on Nakaseomyces glabratus [10], with Nakaseomyces glabratus [11], against Nakaseomyces glabratus [12], in the test with Nakaseomyces glabratus [13] and against Nakaseomyces glabratus [14] was 0.5 µg/mL (≈ 0.541 µM) throughout.
